RAD54 inh = RAD54 (human) branch migration inhibition. Q92698. RAD54 Holliday junction branch migration, FAM/BHQ fluorescence. inhibition, % at 10.4 µM. 360,000 tested, 0.14% active. AID 602329;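 active = mean normalized replicate activity at least 40 and at least half of replicates scoring 40 or more; inconclusive = only one of the two criteria met; inactive = mean below 40 and under half of replicates reaching 40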;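 note: 0% = median of neutral control wells and 100% = median of positive control wells; inhibitors cause a drop in the FAM fluorescence signal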
PglD DTNB = PglD (C. jejuni) enzyme inhibition; purified PglD enzyme, DTNB colorimetric CoA detection; inhibition, % at 12.5 µM; 360,000 tested, 0.098% active; AID 602405; in the data active = inhibition above about 16%, passing the limit was not always enough; inconclusive = no clear call, values can overlap the other calls
RAD52 inh = inhibitors of human RAD52 DNA annealing | 360,000 tested, 0.46% active | AID 651710 | P43351 | recombinant RAD52 DNA annealing, FRET fluorescence | inhibition, % at 18.7 µM;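 active = every replicate showing at least 50% inhibition; inconclusive = mean inhibition at least 50% but not in every replicate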
Target sequence (P43351 whole entry, looked up): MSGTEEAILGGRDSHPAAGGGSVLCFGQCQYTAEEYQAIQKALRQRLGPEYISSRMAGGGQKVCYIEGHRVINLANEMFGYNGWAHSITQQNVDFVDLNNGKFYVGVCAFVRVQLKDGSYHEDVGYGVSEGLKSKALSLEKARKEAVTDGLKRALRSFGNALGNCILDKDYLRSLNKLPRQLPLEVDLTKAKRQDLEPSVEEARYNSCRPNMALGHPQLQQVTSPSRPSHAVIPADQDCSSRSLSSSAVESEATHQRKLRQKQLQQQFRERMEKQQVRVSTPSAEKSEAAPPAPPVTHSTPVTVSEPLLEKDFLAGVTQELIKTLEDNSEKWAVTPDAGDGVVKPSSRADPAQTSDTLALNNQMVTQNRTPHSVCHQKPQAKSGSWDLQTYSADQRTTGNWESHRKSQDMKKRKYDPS
Ecoli rRNA inh = inhibits bacterial ribosomal RNA function over humanized ribosomes; E. coli WT GFP vs humanized-ribosome RFP mutants, fluorescence, 24 h; hits give low values; DMSO median 0, no signal -100; GFP signal change (wild-type ribosome), % (test concentration not listed); 350,000 tested, 1.6% active;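 active = significant combined selectivity score with lowered wild-type GFP, culture density cut under 30%, mutant RFP and density less affected; inactive = any of these conditions unmet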
Cneo AK release = Cryptococcus neoformans lysis via adenylate kinase release; C. neoformans lysis, adenylate kinase release luminescence, 4 h; normalised: neutral wells 0, clomiphene wells 100; lysis activity, % at 15 µM; AID 651654; 360,000 tested, 0.2% active;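 active = mean lysis activity across replicates of at least 80%, whatever share of replicates individually reach that level; inactive = mean lysis activity below 80%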
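Material – Cryptococcus neoformans yeast cells · Quantity – 5 × 10^6 yeast cells/mL · Buffer or medium – YPD medium · Compound – single dose · Timing – 4 h static compound exposure, 37 °C, read 1 h post-reagent · Signal – adenylate kinase release luminescence · Read-out basis – lysis from increased AK signal · Benchmarks – Clomiphene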
AID977621 = growth inhibition of wild-type GFP E. coli, dose response, H69 mutant RFP, cherry-pick. shares compounds with Ecoli rRNA inh. E. coli wild-type GFP strain growth, fluorescence, 24 h. activity change, negative = inhibition at 50 µM. 1,900 tested, under 10 active. AID 977621;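 active = Wild-type ribosome reporter drop at least double the humanized mutant ribosome reporter drop, growth loss under a set limit; inconclusive = no clear call, values can overlap the other calls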;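 note: wild-type GFP and H69 mutant RFP strains grown together 50/50 in each well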
AID977628 = E. coli growth inhibition, wild-type GFP versus h24 humanized RFP strain, dose response, h24 mutant RFP vs wild-type GFP, cherry-pick; shares compounds with Ecoli rRNA inh; E. coli WT GFP strain growth, fluorescence, 24 h; activity change, negative = inhibition at 50 µM; 1,900 tested, under 10 active;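 active = compound lowering the normal-ribosome reporter at least twice as much as the humanized-ribosome reporter, growth loss under a set limit; inconclusive = no clear call, values can overlap the other calls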;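 note: wild-type GFP and h24 humanized RFP strains co-cultured 1 to 1 per well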
Numbers without * were called inactive; u = inconclusive; x = no result shown. This is a sample that favours compounds with a hit; in the whole collection about 1.9% have one here.

SMILES | RAD54 inh | PglD DTNB | RAD52 inh | Ecoli rRNA inh | Cneo AK release | AID977621 | AID977628
Cc1ccc2nc(-c3ccc(Cl)cc3)c(Cc3ccccc3C(F)(F)F)n2c1 | 1 | -5 | -28 | -16* | -1 | -2.3 | -2.8
CC(=O)Cc1cc(O)c2ccccc2c1OC(=O)c1ccc(Br)cc1 | x | x | -15 | -14* | x | 6.9 | 0.52
CC1CCC2(CC1)SCC(=O)N2c1ccc(F)cc1 (stereo not given) | x | x | -5 | -19* | x | -3 | -8.2
COc1ccc(NC(=O)Nc2ccc3c(c2)[C@H]2C[C@@H](CC(=O)O)O[C@@H](CO)[C@H]2O3)cc1 | -2 | -2 | -1 | 6 | -3 | x | x
C[C@@H]1CN([C@@H](C)CO)S(=O)(=O)c2ccc(C#Cc3ccc(F)cc3)cc2O[C@H]1CN(C)C | -2 | -6 | 21 | -6 | -3 | x | x
CCCc1cn(CC[C@@H]2CC[C@@H](NC(=O)C3CCCC3)[C@@H](CO)O2)nn1 | -3 | -3 | -2 | 4 | -2 | x | x
Cc1cc(Br)cn2c(Cc3cccc(Cl)c3)c(-c3ccco3)nc12 | x | x | -51 | -21* | x | 4.2 | -3.1
CC(Cl)C(=O)NN=C(c1ccccc1)c1ccccc1 (stereo not given) | -3 | 0 | 5 | 1 | -2 | x | x
COc1ccccc1NC(=O)COC(=O)Cc1c[nH]c2ccccc12 | 2 | 1 | -24 | -17* | 1 | 4.4 | -4.5
Cc1ccc(C#CC[N+](C)(C)CC#Cc2ccccc2)cc1 | x | x | 0 | -54* | x | x | u
O=C(NCCc1ccccc1)[C@H]1[C@H](CO)[C@H]2Cn3c(cccc3=O)[C@@H]1N2C(=O)C1CCCC1 | -2 | 3 | -6 | -3 | -4 | x | x
CCC(CO)Oc1cc(NC(=O)c2ccccc2F)c2ncn(C(C)C)c2c1 (stereo not given) | 0 | 5 | 7 | -20* | 0 | x | u
c1cc2cc(-c3c(-c4ccc5c(c4)OCO5)noc3-c3ccsc3)ccc2[nH]1 | -11 | 0 | -15 | -13* | -3 | -10 | -9.6
COC(=O)CC1(c2ccccc2)C(=O)c2ccccc2C1=O | -7 | 0 | -2 | -17 | -5 | x | x
O=C(c1cccs1)c1c[nH]cc1-c1ccccc1 | 4 | 12 | -17 | -30* | 1 | -0.54 | -2.7
O=C(c1ccc(-n2cccn2)cc1)N1CCc2ccccc2C1 | -7 | -6 | -10 | -27* | -3 | -5.9 | u
CN(C)C(=O)C[C@@H]1C[C@@H]2c3cc(NC(=O)Cc4ccncc4)ccc3O[C@@H]2[C@H](CO)O1 | -3 | 1 | -5 | 1 | 57 | x | x
C[C@@H]1CN([C@@H](C)CO)C(=O)c2cccc(NC(=O)NC3CCCCC3)c2O[C@H]1CN(C)S(=O)(=O)c1ccc(Cl)cc1 | -3 | 3 | -1 | -7 | 2 | x | x
Cc1c(C(=O)Oc2ccc(Cl)cc2)n(C)oc1=O | x | x | -2 | 13 | x | x | x
C[C@@H]1CN([C@H](C)CO)C(=O)c2cc(NC(=O)Cc3ccccc3)ccc2O[C@@H]1CN(C)S(C)(=O)=O | -3 | 2 | -3 | 1 | -40 | x | x
C[C@@H]1CN([C@@H](C)CO)C(=O)c2cc(C#CC3CC3)cnc2O[C@@H]1CN(C)C(=O)c1ccccc1 | 0 | 1 | 1 | 2 | 14 | x | x
CCCN1[C@H](C(=O)NCCCN2CCOCC2)[C@@H](CO)[C@@H]2Cn3c(ccc(-c4ccccc4)c3=O)[C@@H]21 | -9 | -3 | -2 | -3 | -11 | x | x
FC(F)(F)c1ccc(Cl)c(-n2c(Cc3cccs3)n[nH]c2=S)c1 | 1 | 3 | -12 | -33* | 3 | -18 | x
COc1ccc(-n2nc3cc(C)c(N)c(Br)c3n2)cc1 | -6 | 1 | x | x | -3 | x | x
CC(C)CNc1nc(S(=O)(=O)c2ccccc2)c(Cl)s1 | 15 | 1 | 6 | -40* | -1 | u | -9.2
CCCC(=O)N1CC2(C1)CN(C(=O)CN1CCOCC1)[C@@H](CO)c1c2c2ccc(OC)cc2n1C | x | x | 0 | 5 | x | x | x
